Source: the EternaBench riboswitch data

Test system: MS2 coat protein
Assay: apparent Kd, MS2 coat protein; higher = weaker binding; RNA-MaP array; FMN 200 µM where present
Method in brief: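 The titrant was SNAP-549-labelled MS2 coat protein, run from 0.7 or 1.5 nM in doubling steps to 3 µM. It was applied to designs transcribed by stalled E. coli RNA polymerase on Illumina sequencing-chip clusters, without ligand first and then with constant ligand, in 100 mM Tris-HCl pH 7.5, 80 mM KCl, 4 mM MgCl2, BSA, DTT, yeast tRNA and Tween-20. The apparent Kd is the median of filtered per-cluster binding-curve fits, with green signal normalised to red-channel RNA signal and control-cluster median Fmax.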

[1] = designed as: OFF switch for flavin mononucleotide, no ligand
[2] = ligand present: flavin mononucleotide, designed as: OFF switch for flavin mononucleotide
[3] = designed as: ON switch for flavin mononucleotide, no ligand
[4] = ligand present: flavin mononucleotide, designed as: ON switch for flavin mononucleotide

Sequence | apparent Kd [1] | apparent Kd [2] | apparent Kd [3] | apparent Kd [4]
UUGGACCUAGGAUAUACAUGAGGAUCACCCAUGUUGGCGCACGCCCACCUGGGCCCGAGUAGAAGGAGGAAUGU | 18.9 nM | 20.3 nM |  | 
UGUGGGUGAUCAGGAUAUCCGUAUACAUGAGGAUCACCCAUGUCCUUGCUCAGCCGGGUAAGUUUGGAGAAGGGAUCAUCAAAU |  |  | 357 nM | 32.1 nM
CCAUGCGGAAUAGGAUAUUCAUUCAUGAGGAUAGAAGAAGGGUUACAUGAGGAUCACCCAUGUAUACACAUGAGGAUCCCUUAC | 162 nM | 180 nM |  | 
GUCAGCUCGUGAGGAUAUACAACACUGCUUCGGCAGUGUAUUAAGAUCACAUGAGGAUCACCCAUGUAGAAGGCACGAGUUGAU | 13.9 nM | 276 nM |  | 
CUUAGGUGAGGAUAUUAGUAGUAAAUGAAUAAAAUUAUUACUGAGAAGGCACAUGAGGAUCACCCAUGUUCCUC | 35.8 nM | 444 nM |  | 
GACUCUAAGUUUGUCAGUUAGAGAGAGGAUAUGGAAAACUUGACAUGAGGAUCACCCAUGUAUAAUCAGAAGGCUCGAGUACGA |  |  | 12.9 nM | 8.91 nM
GUAGCAUUCUGAGGAUAUUCAUACCGGAAACGGACAUGAGGAUCACCCAUGUGGCGAAAGCCUAGGGAGAAGGCAGUAUGCUAC |  |  | 56.6 nM | 13.8 nM
UAUGUGUGAGGAUAUGGUAAAGAUAAGAUGAUGAAAGAACUCCAGAAGGCACAUGAGGAUCACCCAUGUAGAUA | 22.8 nM | 45.6 nM |  | 
AUAUUAAGUGUGAGGAUAUGCUGGUCCUUGGAUCAGCAGAAGGCACAUGAGGAUCACCCAUGUAAUAUAUUUAU | 90.4 nM | 349 nM |  | 
AUACAUGAGGAUCACCCAUGUGGAUCACCCAUGUAAGAUGGUAGAAGGAUGUUAUUAUUAUUUUCAUAGGAUAUACUAUUUAGU | 328 nM | 408 nM |  | 
UUGUUAGGGAGAGGAUAUUGACAUGAGGAUCACCCAUGUAUUUGGGAGUGUUUACUGAAUUCUUACGAGAAGGCUUACGAAAUC | 264 nM | 186 nM |  | 
AUUAAAACAUAGGAUAUCGAAUUUAUCAUUUAACGAGAAGGAUGAACAUGAGGAUCACCCAUGUGGUAUCAUGG | 361 nM | 207 nM |  | 
UUUUUACGAGGAUAUCGUUUUUUUCACAUGAGGAUCACCCAUGUUGUUUAUGUUUCGUUUCGAGAAGGCGUUUGUU | 28.2 nM | 22.1 nM |  | 
UUUAUGUCAGGAUAUACAUGAGGAUCACCCAUGUAUAUCUUAAAAUAUACAUGGGAAUGUAGAAGGGACCUCCU | 51 nM | 41 nM |  | 
AAGGUACAUGAGGAUCACCCAUGUGGGUCGAACGCAGGAUAUCGCCGUUGGCCCUGGCGGCGAGAAGGGUGCCGAA |  |  | 189 nM | 175 nM
UAUAUAUAGUAAGGAUAUGUAUUAAUUGUAUAAACAGAAGGUACUGACAUGAGGAUCACCCAUGUUUUAGUGUGGGCAUGUAGA | 91.3 nM | 149 nM |  | 
CAACCGUUGCAGAAGGUUAAAUAUAUCAACUUAUGGACAACAUGAGGAUCACCCAUGUUUUUGUUGAAGGAUAUGCAAGGGUUG | 5.89 nM | 5.71 nM |  | 
AAAACAUGAGGAUCACCCAUGUAAAGAUCGGUCGAUGAAGGUGAGGAUAUACAAAACUUUAUGGAGUAGAAGGCACUGGGUUGA |  |  | 185 nM | 69.8 nM
UUAGUCAUGUGACGUGUUGACAUUCCAGAAGGGCCACAUGAGGAUCACCCAUGUCGAAGAAACAGGCAGGAUAUGGACCAAUGG |  |  | 43 nM | 11.2 nM
AACUCGUCAGGAUAUGCGCGCAGAUAAUACGCUUCGCAAUUGCAGAAGGGACAUGAGGAUCACCCAUGUAAAUA | 29.8 nM | 32 nM |  | 
UAUAUAUAGUAAGGAUAUGUAAAUAUUUUAUAAACAGAAGGUACUGACAUGAGGAUCACCCAUGUUUUAGUGUGGGCAUGUAGA | 79.2 nM | 139 nM |  | 
UCCACUACUGAGAAGGGAUACAUAUAAUUUUAGUCAGGAUAUCGAUACAGUGCAGCAUGAGGACAUGAGGAUCACCCAUGUAUU |  |  | 22.3 nM | 15.2 nM
AUAUACGUUGAGGAUAUGCGAAUAAGUAUAGUUGCAGAAGGCGACACAUGAGGAUCACCCAUGUUCAUGGACAC | 28.2 nM | 44.6 nM |  | 
UGUCGGAGCAGAGGAUAUUACAUGAGGAUCACCCAUGUAUGAAUCAAUAGCUGGAAACAGCAAUGUAAGAAGGCUGCUCCGACA | 7.86 nM | 26.6 nM |  | 

Sequence | apparent Kd [1] | apparent Kd [2] | apparent Kd [3] | apparent Kd [4]
AAUAUAAUAAGAGCUGGAAAUAAAACAUGAGGAUCACCCAUGUAGGAUAUCAGCACGAUAAGUGCUGAGAAGGACAACCAGCUC | 14 nM | 15.1 nM |  | 
GACUGAUUGUAGAAGGUACUUAAUAAUAUUUAAUAACUCAUGUGACAUGAGGAUCACCCAUGUAGUAAGGAUAUACAUAUCUCA |  |  | 211 nM | 79.5 nM
UGUCGGAGCAGAGGAUAUAUACAUGAGGAUCACCCAUGUAAAUGAAUGAGCUGGAAACAGCAAGUAUAGAAGGCUGCUCCGACA |  | 16.5 nM |  | 
GUGCGUGGCUAGGAUAUUGAGGAGUUUAGUCAGCGAGAAGGAGCCACAUGAGGAUCACCCAUGUGGUGAAGCUC | 18.6 nM | 68.6 nM |  | 
CAGUACUGAGGAUAUACAUGAGGAUCACCCAUGUGUUCCAGCUAGGGAACUAGCAAAAGUAGAAGGCAGUACUG | 22.4 nM | 437 nM |  | 
GUAGAGUAAGGAUAUCGAGAAUAGGAUAGAAUGGAUAGAAUCGAGAAGGUACAUGAGGAUCACCCAUGUAAUGU | 20.3 nM | 18.6 nM |  | 
GCUAUUGAUGUAGGAUAUGAUAUAGAAACUAUGUCAGAAGGACAUGAGGAUCACCCAUGUCAAUGGAUGGAGAGAAGAAAUGGC | 47.8 nM | 59.2 nM |  | 
GGUGCGUUUGUGAGGAUAUGCUGGUCCUUGGUUCGGCAGAAGGCACAUGAGGAUCACCCAUGUGGUGUCGUGCC | 35.1 nM | 77.5 nM |  | 
AUUGUAUGGGAAGGAUAUAGAAUAUUAUUUUAACAUGAGGAUCACCCAUGUAACCUUAUGUGUAGCUAGAAGGUCCGUUUAUUA | 131 nM | 157 nM |  | 
ACCAUUUACUAAUCCUCUAUACAUGAGGAUCACCCAUGUUUUGAGGAUAUCAGCGUGAAACACGCUGAGAAGGCAAAACAUUCG | 73.5 nM | 104 nM |  | 
ACAUGAGGAUCACCCAUGUUCACAUAGGAUAUUGAUUAUAUUGGUUUAAGAAUAGUAAUUAACCUCAAGAAGGAUGCCUGAUCU |  |  | 14.9 nM | 12 nM
CCAAGCUGUGUGAGGAUAUGCUGGUCCUUGGAUCAGCAGAAGGCACAUGAGGAUCACCCAUGUGAAAAGCUUGG | 15.1 nM | 52.1 nM |  | 
AUCAUCUUAUCAGGAUAUGCGUGUCGACGAAAGUAGACAAUCUUGAUAACAUGAGGAUCACCCAUGUAGAAGGGAUGAGAUGAU | 46.6 nM | 40.2 nM |  | 
AAGAAGUGAGGAUAUCGAAGACAGACGAAAAGUCUGUCAAACGAGAAGGCACAUGAGGAUCACCCAUGUAAGAA | 25.9 nM | 35.2 nM |  | 
ACGCGAUGGGAGAAGGUACUUUAAUUAGGUUACACAUGAGGAUCACCCAUGUAAGGAUAUCCCAUCGUUAAAUAUUAUACAGCA | 6.16 nM | 5.41 nM |  | 
CGUGCGUAUGUGAGGAUAUGCUGGUCCUUGGCUCGGCAGAAGGCACAUGAGGAUCACCCAUGUGGUGUCGUACA | 78.2 nM | 156 nM |  | 
CGAUAUGAUAGAGGAUAUGUAAUACAUGAGGAUCACCCAUGUUACAUGGGAAUUAUAAAUAAUUAACAGAAGGCUAUUCUAUCG | 63.8 nM | 177 nM |  | 
CGAUAUUAUGCAGGAUAUCUCCCUUGAAUGAGGAGAGAAGGGCAUAGGGAGACAUAAGCCUUAUUACAUGAGGAUCACCCAUGU | 9.67 nM | 8.35 nM |  | 
GCACAUGGCAUAGGAUAUAGAGCUUUAGUUUAUAUAGGUAGUUGGACUUAACUAGAAGGAUGGUACAUGAGGAUCACCCAUGUU |  |  | 20.6 nM | 17.4 nM
UUAGCAUACCGAGGAUAUUCAUAUAAUAAAUAAACAUGAGGAUCACCCAUGUGGCGAAAGCCUAGGGAGAAGGCGGAAUGCUUU |  |  | 177 nM | 28.1 nM
GGAUGACAAAGUCAUCCAUAACGAACAUGAGGAUCACCCAUGUAGGAUAUGCUAGUCAAAGACUAGCAGAAGGACAUGUGUCUU | 36.4 nM | 146 nM |  | 
CGGUCGAUAUCAGGAUAUCGUUUAAUUACAUGAGGAUCACCCAUGUUGACAUGGAAUAUAACAUGCGAGAAGGGAUUACGAUCG |  |  | 13.9 nM | 9.85 nM
ACAUGAGGAUCACCCAUGUAAAAUGAAGAAGGUAUAUACUUGAGGAUCACCCAUGUACAUGGGAAUAAGGAUAUUCUAAUAAUU |  |  | 13.5 nM | 12.6 nM
CGGCAUGUCUGAGGAUAUCUGCACGUUUAGUGCAGAGAAGGCAGAACAUGAGGAUCACCCAUGUAGAUCAUUAACCGAUUAAUU | 228 nM | 337 nM |  | 
